Data set [1] in a line: Partition coefficient (logP). The class given is physicochemical. The following applies: octanol/water. The procedure, abridged: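 Compound dissolved in 0.3 mL 1-octanol and shaken with 0.3 mL water by vortexing for 10 min. Phases separated by centrifugation. Each phase analysed by RP-18 HPLC with UV detection at 250 nm. P taken from the ratio of aqueous and organic peak areas.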

The subject of data set [2] is P3HR-1. The experiment in a line: Cytotoxic concentration for inhibition of human lymphoblastoid P3HR-1 cell growth. Format: functional. The essentials:
(§1)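 P3HR-1 cells seeded at 2 × 10⁵ cells/mL and grown 7 days with compound at a range of concentrations. Cells counted on a particle counter. CC50 calculated as 50% inhibition of cell growth.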

Data set [3] has as its system Nucleic Acid. The data set is described as follows: Effective concentration for the inhibition of Epstein-Barr virus EBV-DNA synthesis in human lymphoblastoid P3HR-1 cells. The class given is functional, cell-based. The settings on record: human gammaherpesvirus 4, P3HR-1. The essentials:
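P3HR-1 (EBV producer) cells in RPMI-1640 with 10% heat-inactivated FCS at 36.5 °C, seeded at 10⁶ cells/mL. TPA 20 ng/mL added to induce virus production. Compound given at a range of concentrations for 7 days. DNA extracted and 10 μg used for slot blot hybridization with a digoxigenin-labeled EBV BamHI-W probe, chemiluminescence and densitometry. EC50 obtained by regression against untreated cells.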

Data set [4] can be described thus: Selectivity index as the ratio of CC50 value to that of EC50 value. The class given is functional. The procedure, abridged:
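Selectivity index is CC50 (μM)/EC50 (μM). CC50 is for P3HR-1 growth over 7 days, read by cell count. EC50 is for EBV DNA synthesis in TPA-induced P3HR-1 cells over 7 days, read by slot blot.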

The subject of data set [5] is P3HR-1. The experiment in a line: Cytotoxic concentration for the inhibition of P3HR-1 cell growth. Format: functional. The following applies: Homo sapiens. The procedure, abridged:
as §1

Data set [6] in a line: Selectivity as the ratio of CC50 value to that of EC50 value. Format: functional. The procedure, abridged: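 Ratio CC50/EC50, both in P3HR-1 cells over 7 days at varied concentrations. EC50: cells seeded at 10⁶ cells/mL, induced with TPA 20 ng/mL; EBV DNA in 10 μg total DNA by slot blot with digoxigenin-labeled BamHI-W probe, chemiluminescence and densitometry; regression against untreated cells. CC50: growth from 2 × 10⁵ cells/mL, cells counted with a particle counter.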

`Cc1cccc2c1OP(=O)(OC[C@H]1O[C@@H](n3cc(/C=C/Br)c(=O)[nH]c3=O)C[C@@H]1OC(=O)[C@@H](N)Cc1ccccc1)OC2` (stereo partly specified) gave a logP in data set [1] of 0.5. The compound also came in with a CC50 in data set [2] of 35 µM. Also, in data set [3], the concentration giving a half-maximal response (EC50) was no less than 129 µM.

With `CC(C)(C)c1cccc2c1OP(=O)(OC[C@H]1O[C@@H](n3cc(/C=C/Br)c(=O)[nH]c3=O)C[C@@H]1O)OC2` (stereo partly specified), the SI in data set [4] was found to be 2.5. In data set [1], this compound yielded a logP of 2.9. The compound also registered a CC50 in data set [2] of 80 µM. The same compound displayed an EC50 in data set [3] of 32.5 µM.

As for `Cc1cccc2c1OP(=O)(OC[C@H]1O[C@@H](n3cc(/C=C/Br)c(=O)[nH]c3=O)C[C@@H]1OC(=O)CN)OC2` (stereo partly specified), the SI in data set [4] amounted to 2.1. Further, the logP in data set [1] is -0.8. This compound registered a CC50 in data set [2] of 93 µM. The EC50 in data set [3] is 43.5 µM.

In the case of `O=c1[nH]c(=O)n([C@H]2C[C@H](O)[C@@H](CO)O2)cc1/C=C/Br` [BRIVUDINE], the logP in data set [1] came to 0.33. The compound further registered a concentration for a half-maximal effect (EC50) in data set [3] greater than 300 µM. Moreover, in data set [5], the CC50 came to 225 µM.

As for `CCCCCCCCCCC(=O)O[C@H]1C[C@H](n2cc(/C=C/Br)c(=O)[nH]c2=O)O[C@@H]1COP1(=O)OCc2cccc(C)c2O1` (stereo partly specified), in data set [1], the logP worked out at 2.8. The same compound came in with an EC50 in data set [3] greater than 149 µM. Further, in data set [5], the CC50 is greater than 299 µM.

In data set [1], `Cc1cccc2c1OP(=O)(OC[C@H]1O[C@@H](n3cc(/C=C/Br)c(=O)[nH]c3=O)C[C@@H]1OC(=O)[C@@H]1CCCN1)OC2` (stereo partly specified) came in with a logP of -0.4. In data set [2], this compound displayed a CC50 of 36 µM. For the same compound, in data set [3], the EC50 is no less than 138 µM.

Regarding `Cc1cccc2c1OP(=O)(OC[C@H]1O[C@@H](n3cc(/C=C/Br)c(=O)[nH]c3=O)C[C@@H]1OC(=O)[C@H](N)Cc1ccccc1)OC2` (stereo partly specified), in data set [4], the SI worked out at 1.4. In addition, the logP in data set [1] is 0.5. The compound further registered a CC50 in data set [2] of 66 µM. This compound returned an EC50 in data set [3] of 46.5 µM.

For the compound `CCCCCCC(=O)O[C@H]1C[C@H](n2cc(/C=C/Br)c(=O)[nH]c2=O)O[C@@H]1COP1(=O)OCc2cccc(C)c2O1` (stereo partly specified), the logP in data set [1] worked out at 2.6. In data set [3], the EC50 was greater than 163 µM. For the same compound, the CC50 in data set [5] was greater than 326 µM.

`O=c1[nH]c(=O)n([C@H]2C[C@H](O)[C@@H](COP3(=O)OCc4cc(Cl)ccc4O3)O2)cc1/C=C/Br` (stereo partly specified): the SI in data set [4] is 3.1. The compound also came in with a log partition coefficient (logP) in data set [1] of 1.8. This compound also gave a CC50 in data set [2] of 80 µM. The compound also returned an EC50 in data set [3] of 25.8 µM.

`Cc1cccc2c1OP(=O)(OC[C@H]1O[C@@H](n3cc(/C=C/Br)c(=O)[nH]c3=O)C[C@@H]1O)OC2` (stereo partly specified): in data set [4], the SI was 30. The compound also had a logP in data set [1] of 1.9. This compound yielded a CC50 in data set [2] of 122 µM. In addition, in data set [3], the 50% effective concentration (EC50) was determined as 4.11 µM.

Consider `COc1ccc2c(c1)COP(=O)(OC[C@H]1O[C@@H](n3cc(/C=C/Br)c(=O)[nH]c3=O)C[C@@H]1O)O2` (stereo partly specified), for which the SI in data set [4] came to 41. In data set [1], this compound yielded a logP of 1.6. This compound also showed a CC50 in data set [2] of 137 µM. The compound further displayed an EC50 in data set [3] of 3.35 µM.

As for `Cc1cccc2c1OP(=O)(OC[C@H]1O[C@@H](n3cc(/C=C/Br)c(=O)[nH]c3=O)C[C@@H]1OC(=O)[C@H]1CCCN1)OC2` (stereo partly specified), in data set [1], the logP is -0.4. The compound also came in with a CC50 in data set [2] of 38 µM. Further, the EC50 in data set [3] was no less than 138 µM.

For `Nc1nc2c(ncn2COCCO)c(=O)[nH]1` [ACYCLOVIR], the Selectivity in data set [6] is 58. The compound further returned an EC50 in data set [3] of 6.75 µM. The compound further showed a CC50 in data set [5] of 392 µM.

`O=c1[nH]c(=O)n([C@H]2C[C@H](O)[C@@H](COP3(=O)OCc4ccccc4O3)O2)cc1/C=C/Br` (stereo partly specified): the SI in data set [4] is 7.5. In addition, the logP in data set [1] was found to be 1.5. In data set [2], this compound registered a cytotoxic concentration (CC50) of 92 µM. Moreover, the EC50 in data set [3] is 12.3 µM.

Consider `Cc1cccc2c1OP(=O)(OC[C@H]1O[C@@H](n3cc(/C=C/Br)c(=O)[nH]c3=O)C[C@@H]1OC(=O)[C@H](N)C(C)C)OC2` (stereo partly specified), for which, in data set [1], the logP is -0.1. The midpoint of cytotoxicity in data set [2], the CC50, lay at 80 µM. This compound gave an EC50 in data set [3] greater than 137 µM.

As for `Cc1cccc2c1OP(=O)(OC[C@H]1O[C@@H](n3cc(/C=C/Br)c(=O)[nH]c3=O)C[C@@H]1OC(=O)[C@@H](N)C(C)C)OC2` (stereo partly specified), the SI in data set [4] amounted to 0.6. This compound displayed a logP in data set [1] of -0.1. Further, in data set [2], the CC50 came out at 47 µM. Besides, the EC50 in data set [3] worked out at 81.8 µM.

For `Cc1cccc2c1OP(=O)(OC[C@H]1O[C@@H](n3cc(/C=C/Br)c(=O)[nH]c3=O)C[C@@H]1OC(=O)CC(C)C)OC2` (stereo partly specified), the lipophilicity (logP) in data set [1] came to 2.4. In addition, the 50% cytotoxic concentration (CC50) in data set [2] came out at 104 µM. Also, the EC50 in data set [3] is greater than 171 µM.

Regarding `Cc1cccc2c1OP(=O)(OC[C@H]1O[C@@H](n3cc(/C=C/Br)c(=O)[nH]c3=O)C[C@@H]1OC(=O)[C@H](N)CC(C)C)OC2` (stereo partly specified), in data set [1], the logP stood at 0.4. The CC50 in data set [2] was found to be 65 µM. Moreover, in data set [3], the EC50 is greater than 135 µM.

`CC(=O)CCC(=O)O[C@H]1C[C@H](n2cc(/C=C/Br)c(=O)[nH]c2=O)O[C@@H]1COP1(=O)OCc2cccc(C)c2O1` (stereo partly specified) showed a log partition coefficient (logP) in data set [1] of 2.3. The compound also displayed a CC50 in data set [2] of 152 µM. For the same compound, the EC50 in data set [3] was greater than 163 µM.

For `Cc1cc(C)c2c(c1)COP(=O)(OC[C@H]1O[C@@H](n3cc(/C=C/Br)c(=O)[nH]c3=O)C[C@@H]1O)O2` (stereo partly specified), the SI in data set [4] came to 9.9. In data set [1], this compound displayed a logP of 2.2. For the same compound, in data set [2], half-maximal cytotoxicity (CC50) was put at 143 µM. Besides, the response in data set [3] was half-maximal at 14.4 µM (EC50).

As for `Cc1cccc2c1OP(=O)(OC[C@H]1O[C@@H](n3cc(/C=C/Br)c(=O)[nH]c3=O)C[C@@H]1OC(=O)[C@@H](N)CC(C)C)OC2` (stereo partly specified), the SI in data set [4] was found to be 2. The same compound showed a logP in data set [1] of 0.4. For the same compound, the midpoint of cytotoxicity in data set [2], the CC50, lay at 45 µM. This compound yielded a concentration giving a half-maximal response (EC50) in data set [3] of 23 µM.

With `CC(=O)O[C@H]1C[C@H](n2cc(/C=C/Br)c(=O)[nH]c2=O)O[C@@H]1COP1(=O)OCc2cccc(C)c2O1` (stereo partly specified), the log partition coefficient (logP) in data set [1] amounted to 2.2. In addition, in data set [2], the CC50 is 109 µM.

`CCC(C)[C@@H](N)C(=O)O[C@H]1C[C@H](n2cc(/C=C/Br)c(=O)[nH]c2=O)O[C@@H]1COP1(=O)OCc2cccc(C)c2O1` (stereo partly specified): in data set [1], the logP is -0.02. The compound further gave a CC50 in data set [2] of 37 µM. Besides, in data set [3], the EC50 is greater than 135 µM.

Turning to `CCC(C)[C@H](N)C(=O)O[C@H]1C[C@H](n2cc(/C=C/Br)c(=O)[nH]c2=O)O[C@@H]1COP1(=O)OCc2cccc(C)c2O1` (stereo partly specified), in data set [1], the logP is -0.02. In data set [2], the CC50 was determined as 78 µM. Also, the EC50 in data set [3] is greater than 135 µM.

In general, logP refers to the decadic logarithm of the partition coefficient of the neutral form, usually between octanol and water. Broadly, the CC50 is the concentration at which the toxic effect on the cells reaches its halfway point. Broadly, the EC50 is the midpoint of the concentration-response curve. High values mean weaker potency, low ones greater potency.

For the origin of these results see ChEMBL document CHEMBL1135649, “CycloSal-BVDUMP pronucleotides: how to convert an antiviral-inactive nucleoside analogue into a bioactive compound against EBV” (J Med Chem, 2002).
